# Source: PMC3562655 (Journal of bone and mineral research : the official journal …, 2013)
# Experiments:
# [1] = biological target: T1, purified recombinant human PHOSPHO1 (Homo sapiens, UniProt Q8TCT1); assay: PHOSPHO1 inhibition, Biomol Green colorimetric phosphate release assay; assay type: biochemical; conditions: for IC50: pH 6.7, 60 min room temperature
# T1 sequence (Q8TCT1 1-292 isoform Q8TCT1-3): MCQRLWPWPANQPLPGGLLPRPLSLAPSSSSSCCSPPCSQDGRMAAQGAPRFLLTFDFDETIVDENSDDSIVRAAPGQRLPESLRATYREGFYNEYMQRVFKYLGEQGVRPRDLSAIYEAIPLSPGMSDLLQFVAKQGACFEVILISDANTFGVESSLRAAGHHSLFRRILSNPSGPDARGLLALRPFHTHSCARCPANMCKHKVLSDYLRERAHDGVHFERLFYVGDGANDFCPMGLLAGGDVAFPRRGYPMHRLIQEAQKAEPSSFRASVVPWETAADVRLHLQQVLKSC
# ENPP1 = biological target: T2, ENPP1 (Homo sapiens, UniProt P22413); conditions: cited from earlier work
# T2 sequence (P22413 98-925 limits assumed): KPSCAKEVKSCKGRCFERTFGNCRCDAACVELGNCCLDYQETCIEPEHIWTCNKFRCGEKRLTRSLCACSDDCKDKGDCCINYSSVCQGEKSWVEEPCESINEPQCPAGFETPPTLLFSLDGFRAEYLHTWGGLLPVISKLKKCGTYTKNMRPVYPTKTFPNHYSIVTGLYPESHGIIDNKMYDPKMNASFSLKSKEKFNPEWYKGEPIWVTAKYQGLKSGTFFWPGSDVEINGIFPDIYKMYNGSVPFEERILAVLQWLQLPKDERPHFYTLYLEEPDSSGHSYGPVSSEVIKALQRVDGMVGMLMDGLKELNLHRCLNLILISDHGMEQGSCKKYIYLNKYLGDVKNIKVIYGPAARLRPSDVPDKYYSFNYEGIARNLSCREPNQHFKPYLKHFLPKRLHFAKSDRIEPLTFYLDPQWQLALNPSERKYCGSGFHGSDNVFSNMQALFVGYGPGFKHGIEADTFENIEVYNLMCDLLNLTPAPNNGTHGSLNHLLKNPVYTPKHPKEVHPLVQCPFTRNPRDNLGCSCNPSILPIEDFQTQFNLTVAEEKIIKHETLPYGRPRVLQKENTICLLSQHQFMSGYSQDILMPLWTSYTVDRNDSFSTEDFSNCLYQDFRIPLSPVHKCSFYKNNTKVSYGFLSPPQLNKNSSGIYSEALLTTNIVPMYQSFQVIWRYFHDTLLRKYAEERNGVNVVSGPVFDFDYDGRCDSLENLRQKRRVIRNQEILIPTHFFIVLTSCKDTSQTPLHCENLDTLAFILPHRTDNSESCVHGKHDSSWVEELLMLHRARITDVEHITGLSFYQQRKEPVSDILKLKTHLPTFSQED
# PHOSPHO1 = biological target: T3, PHOSPHO1 (Homo sapiens, UniProt Q8TCT1); assay: Mechanism of PHOSPHO1 inhibition, double reciprocal plots; assay type: biochemical
# T3 sequence (Q8TCT1 1-292 isoform Q8TCT1-3): T1 sequence (Q8TCT1 1-292 isoform Q8TCT1-3)
# [2] = test system: Phospho1^-/- chondrocytes; assay: Mineralization of Phospho1-/- chondrocytes; assay type: cell-based; conditions: not shown
# WT VSMCs = assay: Calcification assay, Alizarin Red staining of WT VSMCs; assay type: cell-based, mouse
# Summary of the method: (§1)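 Aortic VSMCs from WT, Enpp1-/- or Phospho1-/- mice were isolated by collagenase digestion and grown in triplicate for 21 days. Medium was α-MEM with 50 µg/mL ascorbic acid plus 2.5 mmol/L β-glycerophosphate (all genotypes) or 3 mmol/L sodium phosphate (WT), changed every second day. Test compound (DMSO; final 30 µmol/L), alone or combined, was added at each change. Staining used 2% Alizarin Red (pH 4.2, 30 min RT), then 10% cetylpyridinium chloride extraction, absorbance read. Values are % of vehicle control, mean ± S.E.M.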
# TNAP = biological target: T4, TNAP (Homo sapiens, UniProt P05186); conditions: ref Ciancaglini et al. (2010), 25, 42; cited from earlier work
# T4 sequence (P05186 18-502 limits assumed): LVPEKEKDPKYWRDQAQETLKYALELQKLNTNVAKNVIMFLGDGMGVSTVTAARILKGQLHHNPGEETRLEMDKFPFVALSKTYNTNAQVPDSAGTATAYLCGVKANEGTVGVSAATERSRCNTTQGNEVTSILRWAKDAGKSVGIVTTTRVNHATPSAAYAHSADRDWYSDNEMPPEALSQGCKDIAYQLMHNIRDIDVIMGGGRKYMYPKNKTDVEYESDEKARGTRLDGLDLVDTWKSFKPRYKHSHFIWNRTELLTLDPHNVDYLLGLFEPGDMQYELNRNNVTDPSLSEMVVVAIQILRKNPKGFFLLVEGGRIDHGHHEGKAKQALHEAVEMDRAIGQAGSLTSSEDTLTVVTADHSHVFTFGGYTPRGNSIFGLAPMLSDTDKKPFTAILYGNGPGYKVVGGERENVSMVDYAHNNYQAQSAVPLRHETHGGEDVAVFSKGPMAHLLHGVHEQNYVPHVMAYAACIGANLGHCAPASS
# Phospho1^-/- VSMCs = assay: Calcification assay, Alizarin Red staining of Phospho1-/- VSMCs; assay type: cell-based, mouse; conditions: 21 days, β-glycerophosphate, inhibitor 30 μmol/L
# Summary of the method: as §1
# Enpp1^-/- VSMCs = assay: Calcification assay, Alizarin Red staining of Enpp1-/- VSMCs; assay type: cell-based, mouse; conditions: 21 days, β-glycerophosphate, inhibitor 30 μmol/L
# Summary of the method: as §1
"IC50 ([1]; P-Cho IC50, substrate P-Cho 62.5 μmol/L)","IC50 ([1]; P-Etn IC50, substrate P-Etn 62.5 μmol/L)",Ki (PHOSPHO1),nature of the PHOSPHO1 inhibition (PHOSPHO1; double reciprocal plots versus P-Etn),SMILES,"inhibition of ENPP1 activity (ENPP1; ref Ciancaglini et al. (2010), 25, 42)",mineralization of Phospho1-/- chondrocytes [2],toxicity to smooth muscle cells observed in the mineralization studies (WT VSMCs),"effect on mineralization in words (WT VSMCs; WT VSMCs, 21 days, inhibitor 30 μmol/L)",inhibition of TNAP activity (TNAP),effect on mineralization in words (Phospho1^-/- VSMCs),"inhibition of PHOSPHO1 in point experiments ([1]; inhibitor 1, 10, 30 μmol/L, substrates P-Etn and P-Cho)",cross-inhibition of ENPP1 (ENPP1),effect on mineralization in words (Enpp1^-/- VSMCs)
60 ± 10 nM,70 ± 10 nM,160 ± 30 nM,competitive,Cc1c(OCC(F)(F)F)ccnc1C[S+]([O-])c1nc2ccccc2[nH]1 (stereo not shown) [Lansoprazole],partially inhibits,inhibited mineralization,showed toxicity to smooth muscle cells,significantly inhibited mineralization,partially inhibits,–,–,–,–
–,–,–,–,COc1ccc(OC)c(S(=O)(=O)Nc2cnc3ccccc3c2)c1 [MLS-0038949],–,–,–,–,–,significantly inhibited mineralization,"selectively inhibits TNAP, but not PHOSPHO1",does not cross-inhibit,strongly reduced mineralization
